The record followed here is ChEMBL document CHEMBL2424573 (J Med Chem, 2013).

The subject of assay [1] is Human immunodeficiency virus 1. Put plainly: Antiviral activity against HIV1 LAI infected in human MT2 cells by MTT assay. Format: functional, organism-based. The following applies: Human immunodeficiency virus 1, LAI. An outline of the steps: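 MT-2 human T-lymphoid cells (2 × 10^3) were exposed to 100 TCID50 of HIV-1LAI and cultured in the presence of protease inhibitor. IC50 was determined by MTT assay and reported as the mean of at least two experiments.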

Assay [2] addresses T1, Protease (Human immunodeficiency virus 1, UniProt Q9YQ12). Put plainly: Inhibition of HIV1 LAI protease by fluorescence assay.
Assay [3] relates to Human immunodeficiency virus 1. Put plainly: Antiviral activity against HIV1 LAV. Conditions: Human immunodeficiency virus 1, LAV. In kind it is functional, organism-based.
For assay [4], the target named is T1, Protease. In words: Inhibition of HIV1 protease.
The test system of assay [5] is Human immunodeficiency virus 1. In words: Ratio of amprenavir EC50 to compound EC50 for wild type HIV-1 ERS104pre. In kind it is functional.
Assay [6] relates to Human immunodeficiency virus 1. Put plainly: Antiviral activity against wild type HIV1 ERS104pre infected in human PHA-PBMC cells assessed as inhibition of p24 Gag protein production. In kind it is functional, organism-based. Conditions: Human immunodeficiency virus 1, ERS104pre. An outline of the steps:
(§1)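 EC50 was determined against each clinical isolate and wild-type HIV-1ERS104pre. Assays were run in duplicate, and values are means (±1 standard deviation) of two or three independent experiments.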

In assay [7] the test system is Human immunodeficiency virus 1. Put plainly: Ratio of EC50 for wild type HIV1 ERS104pre to EC50 for multidrug-resistant HIV1 G harboring L10I/V11I/T12E/I15V/L19I/R41K/M46L/L63P/A71T/V82A/L90M protease-encoding region mutant. Format: functional.
In assay [8] the test system is Human immunodeficiency virus 1. Put plainly: Ratio of EC50 for wild type HIV1 ERS104pre to EC50 for multidrug-resistant HIV1 C harboring L10I/I15V/K20R/L24I/M36I/M46L/I54V/I62V/L63P/K70Q/V82A/L89M protease-encoding region mutant. Format: functional.
Assay [9] relates to Human immunodeficiency virus 1. In words: Antiviral activity against multidrug-resistant HIV1 C harboring L10I/I15V/K20R/L24I/M36I/M46L/I54V/I62V/L63P/K70Q/V82A/L89M protease-encoding region mutant infected in human PHA-PBMC cells assessed as inhibition of p24 Gag protein production. Format: functional, organism-based. Conditions: Human immunodeficiency virus 1, C. An outline of the steps:
as §1

Assay [10] concerns Human immunodeficiency virus 1. Put plainly: Antiviral activity against multidrug-resistant HIV1 TM harboring L10I/K14R/R41K/M46L/I54V/L63P/A71V/V82A/L90M/I93L protease-encoding region mutant infected in human PHA-PBMC cells assessed as inhibition of p24 Gag protein production. Format: functional, organism-based. Conditions: Human immunodeficiency virus 1, TM. An outline of the steps:
as §1

Assay [11] deals with Human immunodeficiency virus 1. In words: Ratio of EC50 for wild type HIV1 ERS104pre to EC50 for multidrug-resistant HIV1 TM harboring L10I/K14R/R41K/M46L/I54V/L63P/A71V/V82A/L90M/I93L protease-encoding region mutant. Format: functional. The gist of the method: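 Antiviral EC50 was measured against wild-type HIV-1ERS104pre and against multidrug-resistant isolates. The fold change is the EC50 for each isolate divided by the wild-type EC50. Assays were run in duplicate. Values are means (±1 standard deviation) from two or three independent experiments.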

In assay [12] the test system is Human immunodeficiency virus 1. In words: Antiviral activity against multidrug-resistant HIV1 G harboring L10I/V11I/T12E/I15V/L19I/R41K/M46L/L63P/A71T/V82A/L90M protease-encoding region mutant infected in human PHA-PBMC cells assessed as inhibition of p24 Gag protein production. Format: functional, organism-based. Conditions: Human immunodeficiency virus 1, G. An outline of the steps:
as §1

Each structure is given as a SMILES string.

T1 sequence (Q9YQ12 whole entry): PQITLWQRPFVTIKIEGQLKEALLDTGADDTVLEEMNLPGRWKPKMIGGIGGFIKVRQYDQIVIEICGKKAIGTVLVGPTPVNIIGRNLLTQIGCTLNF

As for `COc1ccc(S(=O)(=O)N(CC(C)C)C[C@@H](O)[C@H](Cc2ccccc2)NC(=O)O[C@@H]2COC[C@@H]3O[C@H]4OCC[C@H]4[C@@H]32)cc1`, the IC50 in assay [1] was found to be 260 nM. The compound further gave a Ki at Protease [2] of 3.1 nM.
In assay [3], `COc1ccc(S(=O)(=O)N(CC(C)C)C[C@@H](O)[C@H](Cc2ccccc2)NC(=O)O[C@H]2CO[C@H]3O[C@@H]4OCC[C@@H]4[C@H]32)cc1` returned an IC50 of 1.8 nM. Besides, the Ki on Protease [4] came out at 5.9 pM.
For the compound `COc1ccc(S(=O)(=O)N(CC(C)C)C[C@@H](O)[C@H](Cc2ccccc2)NC(=O)O[C@@H]2CC(C)(C)C[C@@H]3O[C@H]4OCC[C@H]4[C@@H]32)cc1`, at Protease [2], the Ki stood at 139 nM.
Same read-out and setting: as for `COc1ccc(S(=O)(=O)N(CC(C)C)C[C@@H](O)[C@H](Cc2ccccc2)NC(=O)O[C@H]2CC(C)(C)C[C@H]3O[C@@H]4OCC[C@@H]4[C@@H]23)cc1`, the figure is 8.8 nM.
On to `COc1ccc(S(=O)(=O)N(CC(C)C)C[C@@H](O)[C@H](Cc2ccccc2)NC(=O)O[C@H]2CS(=O)(=O)C[C@H]3O[C@@H]4OCC[C@@H]4[C@@H]23)cc1`, for which the IC50 in assay [1] was more than 1000 nM. Moreover, affinity on Protease [2] was put at a Ki of 0.6 nM.
The corresponding values for `COc1ccc(S(=O)(=O)N(CC(C)C)C[C@@H](O)[C@H](Cc2ccccc2)NC(=O)O[C@@H]2CS(=O)(=O)C[C@@H]3O[C@H]4OCC[C@H]4[C@@H]32)cc1` are more than 1000 nM and 10.5 nM.
On to `COc1ccc(S(=O)(=O)N(CC(C)C)C[C@@H](O)[C@H](Cc2ccccc2)NC(=O)O[C@H]2CCC[C@H]3O[C@@H]4OCC[C@@H]4[C@@H]23)cc1`, for which the “Ratio EC50” value was 10 in assay [5], 3 in assay [7], 2 in assay [8] and 4 in [11]. The EC50 in [6] was found to be 3.6 nM; in assay [9] it was 8 nM; in assay [10] it was 16 nM; in assay [12] it was 12 nM. This compound had a concentration for half-maximal inhibition (IC50) in assay [1] of 1.9 nM. At Protease [2], the Ki stood at 0.01 nM.
For `COc1ccc(S(=O)(=O)N(CC(C)C)C[C@@H](O)[C@H](Cc2ccccc2)NC(=O)O[C@H]2CCC[C@H]3O[C@@H]4OCCC[C@@H]4[C@@H]23)cc1`, the IC50 in [1] was found to be 48 nM. The compound further had a Ki on Protease [2] of 0.41 nM.
Turning to `COc1ccc(S(=O)(=O)N(CC(C)C)C[C@@H](O)[C@H](Cc2ccccc2)NC(=O)O[C@H]2COC[C@H]3O[C@@H]4OCC[C@@H]4[C@@H]23)cc1`, the EC50 in assay [6] amounted to 8.3 nM; in [9], 32.9 nM; in [12], 79.5 nM. Further, the “Ratio EC50” value in assay [7] was determined as 10; in assay [8], 4. In assay [1], this compound yielded an IC50 of 4.5 nM. Moreover, on Protease [2], the affinity corresponds to a Ki of 0.021 nM.
For `COc1ccc(S(=O)(=O)N(CC(C)C)C[C@@H](O)[C@H](Cc2ccccc2)NC(=O)O[C@@H]2CCC[C@@H]3O[C@H]4OCC[C@H]4[C@@H]32)cc1`, the IC50 in assay [1] was 240 nM. On Protease [2], this compound yielded a Ki of 0.45 nM.
For `CC(C)CN(C[C@@H](O)[C@H](Cc1ccccc1)NC(=O)O[C@H]1CCOC1)S(=O)(=O)c1ccc(N)cc1`, the EC50 came out at 28 nM in [6], 325 nM in assay [9] and 448 nM in [10]. The “Ratio EC50” value in assay [7] came out at 16; in assay [8], 12; in assay [11], 16.
